Our source for the Activity and EC50 values is ChEMBL document CHEMBL4251680, “Catecholic Isoquinolines from Portulaca oleracea and Their Anti-inflammatory and β2-Adrenergic Receptor Agonist Activity” (J Nat Prod, 2018).

Assay [1] deals with T1, Beta-2 adrenergic receptor (Homo sapiens, UniProt P07550). The experiment in a line: Agonist activity at human beta2-AR expressed in CHOK1 cells co-expressing Galpha15 at 100 uM measured after 21 secs to 120 secs by Calcium-4 dye based FLIPR assay relative to 1 uM isoproterenol. Type of assay: functional, cell-based. The method in brief: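 CHO-K1/Gα15 cells stably expressing β2-AR, grown in Ham's F12 with 10% FBS, hygromycin B and zeocin. Plated at 1.5 × 10^4 cells/well, 18 h, then loaded with FLIPR Calcium 4 dye for 1 h at 37 °C and 15 min at room temperature. Compounds from DMSO stocks diluted in HBSS/20 mM HEPES pH 7.4, added at 21 s. Read 120 s; stimulation ratio = (ΔRFU − background) relative to isoproterenol.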
Target sequence in this assay (P07550 whole entry, looked up): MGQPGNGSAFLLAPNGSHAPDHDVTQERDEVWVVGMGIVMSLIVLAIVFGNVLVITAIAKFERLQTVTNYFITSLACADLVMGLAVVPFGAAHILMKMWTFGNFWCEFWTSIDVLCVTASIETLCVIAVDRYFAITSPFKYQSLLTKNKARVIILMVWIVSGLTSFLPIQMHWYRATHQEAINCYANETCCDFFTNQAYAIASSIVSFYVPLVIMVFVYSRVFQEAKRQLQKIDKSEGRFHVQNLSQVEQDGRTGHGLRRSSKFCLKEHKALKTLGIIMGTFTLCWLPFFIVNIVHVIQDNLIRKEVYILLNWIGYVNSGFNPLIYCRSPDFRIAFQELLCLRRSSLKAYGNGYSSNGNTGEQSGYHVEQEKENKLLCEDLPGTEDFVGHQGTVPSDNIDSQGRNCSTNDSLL

The subject of a further assay is RAW264.7. The experiment in a line: cells. The following applies: Mus musculus, RAW264.7, 24 h.
For assay [2], the target named is T1, Beta-2 adrenergic receptor. The experiment in a line: Agonist activity at human beta2-AR expressed in CHOK1 cells co-expressing Galpha15 measured after 21 secs to 120 secs by Calcium-4 dye based FLIPR assay. The assay is classed as functional, cell-based.
Target sequence in this assay (P07550 whole entry): as the sequence (P07550 whole entry, looked up) above

Each structure is given as a SMILES string.

As to `O=C1c2cc(O)c(O)cc2CCn2cccc21`, the Activity in assay [1] is -11.5%. This compound gave an EC50 in the assay with RAW264.7 of 225 µM.
Regarding `O=C(NO)c1ccc(O)c(O)c1`, in the assay with RAW264.7, the EC50 is 82.4 µM.
On to `O=C1NCCc2cc(O)c(O)cc21`, for which the Activity in assay [1] was 0.5%. The half-maximal effective concentration (EC50) in the assay on RAW264.7 was determined as 126 µM.
For the compound `CC1=NCCc2cc(O)c(O)cc21`, the Activity in assay [1] is 37.7%. The same compound had a concentration giving a half-maximal response (EC50) in the assay on RAW264.7 of 209 µM.
The corresponding values for `CCOC(=O)CC[C@@H]1NCCc2cc(O)c(O)cc21` are 42% and 36.3 µM.
Consider `NCCc1ccc(O)c(O)c1` [DOPAMINE], for which the Activity in assay [1] turned out to be 86.4%. In the assay on RAW264.7, the response was half-maximal at 18 µM (EC50).
Taken in the same sequence, the figures for `O=C1CC[C@H]2c3cc(O)c(O)cc3CCN12` were 70.2% and 35.4 µM.
Take `NCCc1ccc(O)c(O)c1S(=O)(=O)O`: the Activity in assay [1] came out at 39.3%. This compound also returned a concentration for a half-maximal effect (EC50) in the assay on RAW264.7 of 310 µM.
`Oc1cc2c(cc1O)CCN=C2`: in assay [1], the Activity was found to be 41.1%. Besides, the EC50 with RAW264.7 turned out to be 248 µM.
Consider `Oc1cc2c(cc1O)CC[N+](Cc1ccco1)=C2`, for which the Activity in assay [1] is 11.4%. For the same compound, the EC50 in the assay on RAW264.7 was 87.9 µM.
Taken in the same sequence, the figures for `CC(C)C[C@H]1NCCc2cc(O)c(O)cc21` were 70.9% and 498 µM.
Regarding `C[C@@H]1NCCc2cc(O)c(O)cc21`, in assay [1], the Activity is 35.5%. The EC50 with RAW264.7 came out at 58.7 µM.
In the case of `Oc1cc2c(cc1O)C(c1ccco1)=NCC2`, the Activity in assay [1] came out at 91.8%. Further, the concentration for a half-maximal effect (EC50) in assay [2] came out at 5.1 µM; with RAW264.7, 18.1 µM.
Taken in the same sequence, the figures for `Oc1cc2c(cc1O)[C@@H](Cc1ccccc1)NCC2` were 90.8%, 0.0879 µM and 107 µM.
As for `OCc1ccc(C2=NCCc3cc(O)c(O)cc32)o1`, the Activity in assay [1] was determined as 70.6%. It took 203 µM to reach a half-maximal effect with RAW264.7 (EC50).

Broadly, the EC50 is the midpoint of the concentration-response curve.
